According to ChEMBL document CHEMBL4808175 (J Med Chem, 2021):
Active and inactive are the calls of the source. The calls are words filed in the database; no cut-off is given here.

Experiments:
[1] = target: cGMP-inhibited 3',5'-cyclic phosphodiesterase 3A (Homo sapiens, UniProt Q14432); experiment: Inhibition of recombinant GST-tagged PDE3A (669 to end residues) (unknown origin) expressed in baculovirus infected Sf9 insect cells using TAMRA-cGMP as substrate incubated for 1.5 hrs by IMAP-FP assay
Chain of cGMP-inhibited 3',5'-cyclic phosphodiesterase 3A (Q14432 whole entry): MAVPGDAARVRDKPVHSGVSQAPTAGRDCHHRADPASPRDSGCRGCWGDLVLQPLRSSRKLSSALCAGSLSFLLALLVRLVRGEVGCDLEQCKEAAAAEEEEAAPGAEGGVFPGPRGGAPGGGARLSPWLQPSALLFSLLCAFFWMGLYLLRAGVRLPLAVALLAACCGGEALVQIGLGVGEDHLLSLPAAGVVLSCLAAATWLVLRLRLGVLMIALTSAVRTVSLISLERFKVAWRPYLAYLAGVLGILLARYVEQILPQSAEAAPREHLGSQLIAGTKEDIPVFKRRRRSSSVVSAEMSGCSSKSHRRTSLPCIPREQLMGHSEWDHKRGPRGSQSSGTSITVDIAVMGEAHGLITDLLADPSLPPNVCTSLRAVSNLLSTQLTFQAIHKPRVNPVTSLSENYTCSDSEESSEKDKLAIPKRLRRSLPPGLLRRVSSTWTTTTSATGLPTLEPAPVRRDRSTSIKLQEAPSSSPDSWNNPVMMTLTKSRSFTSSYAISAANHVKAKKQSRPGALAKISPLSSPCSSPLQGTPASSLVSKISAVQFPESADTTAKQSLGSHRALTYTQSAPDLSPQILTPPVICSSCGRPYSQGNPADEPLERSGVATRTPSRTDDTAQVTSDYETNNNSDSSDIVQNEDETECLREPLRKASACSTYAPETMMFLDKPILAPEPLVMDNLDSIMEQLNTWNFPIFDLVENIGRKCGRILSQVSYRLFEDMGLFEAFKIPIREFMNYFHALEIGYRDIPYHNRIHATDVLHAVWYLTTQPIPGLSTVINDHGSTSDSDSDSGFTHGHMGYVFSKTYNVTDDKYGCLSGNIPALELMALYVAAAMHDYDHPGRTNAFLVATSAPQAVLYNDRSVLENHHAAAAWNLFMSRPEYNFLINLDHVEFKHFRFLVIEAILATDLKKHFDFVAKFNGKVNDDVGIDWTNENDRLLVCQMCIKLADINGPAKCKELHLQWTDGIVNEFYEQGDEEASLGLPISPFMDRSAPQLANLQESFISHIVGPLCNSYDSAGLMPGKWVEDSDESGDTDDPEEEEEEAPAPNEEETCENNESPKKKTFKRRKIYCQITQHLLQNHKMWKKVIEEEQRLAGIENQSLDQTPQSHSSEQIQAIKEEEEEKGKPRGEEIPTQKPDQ
Method in brief: (§1)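 PDE enzymes incubated with compound or vehicle and 50 nM TAMRA-cGMP or FAM-cAMP substrate for 1.5 h at 30 °C. Activity read by IMAP fluorescence polarization. IC50 from 10 concentrations, at least two replicates each, fitted by four-parameter logistic. Dose–response repeated at least twice; mean of at least two experiments.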

[2] = target: T1, cGMP-specific 3',5'-cyclic phosphodiesterase (Homo sapiens, UniProt O76074); experiment: Competitive inhibition of recombinant 6His-tagged PDE5A1 catalytic domain (unknown origin) expressed in Escherichia coli assessed as increase in apparent Km up to 40 nM using varying levels TAMRA-cGMP or FAM-cAMP as substrate; settings: dose nM <=40
[3] = Tmax in C57BL/6N mouse at 150 mg/kg, po administered as single dose measured up to 8 hrs by LC-MS/MS analysis; assay type: ADME, organism-based; settings: in vivo
[4] = target: Dual specificity calcium/calmodulin-dependent 3',5'-cyclic nucleotide phosphodiesterase 1A (Homo sapiens, UniProt P54750); experiment: Inhibition of recombinant full length GST-tagged PDE1A (unknown origin) expressed in baculovirus infected Sf9 insect cells using FAM-cAMP as substrate incubated for 1.5 hrs by IMAP-FP assay; method in brief: as §1
[5] = AUC (0 to 8 hrs) in C57BL/6N mouse at 150 mg/kg, po administered as single dose measured up to 8 hrs by LC-MS/MS analysis; assay type: ADME, organism-based; parameters: route oral, dose 150 mg/kg, time <=8; settings: in vivo
[6] = target: High affinity cAMP-specific and IBMX-insensitive 3',5'-cyclic phosphodiesterase 8A (Homo sapiens, UniProt O60658); experiment: Inhibition of recombinant GST-tagged full length PDE8A1 (unknown origin) expressed in baculovirus infected Sf9 insect cells using FAM-cAMP as substrate incubated for 1.5 hrs by IMAP-FP assay; method in brief: as §1
Chain of High affinity cAMP-specific and IBMX-insensitive 3',5'-cyclic phosphodiesterase 8A (O60658 whole entry): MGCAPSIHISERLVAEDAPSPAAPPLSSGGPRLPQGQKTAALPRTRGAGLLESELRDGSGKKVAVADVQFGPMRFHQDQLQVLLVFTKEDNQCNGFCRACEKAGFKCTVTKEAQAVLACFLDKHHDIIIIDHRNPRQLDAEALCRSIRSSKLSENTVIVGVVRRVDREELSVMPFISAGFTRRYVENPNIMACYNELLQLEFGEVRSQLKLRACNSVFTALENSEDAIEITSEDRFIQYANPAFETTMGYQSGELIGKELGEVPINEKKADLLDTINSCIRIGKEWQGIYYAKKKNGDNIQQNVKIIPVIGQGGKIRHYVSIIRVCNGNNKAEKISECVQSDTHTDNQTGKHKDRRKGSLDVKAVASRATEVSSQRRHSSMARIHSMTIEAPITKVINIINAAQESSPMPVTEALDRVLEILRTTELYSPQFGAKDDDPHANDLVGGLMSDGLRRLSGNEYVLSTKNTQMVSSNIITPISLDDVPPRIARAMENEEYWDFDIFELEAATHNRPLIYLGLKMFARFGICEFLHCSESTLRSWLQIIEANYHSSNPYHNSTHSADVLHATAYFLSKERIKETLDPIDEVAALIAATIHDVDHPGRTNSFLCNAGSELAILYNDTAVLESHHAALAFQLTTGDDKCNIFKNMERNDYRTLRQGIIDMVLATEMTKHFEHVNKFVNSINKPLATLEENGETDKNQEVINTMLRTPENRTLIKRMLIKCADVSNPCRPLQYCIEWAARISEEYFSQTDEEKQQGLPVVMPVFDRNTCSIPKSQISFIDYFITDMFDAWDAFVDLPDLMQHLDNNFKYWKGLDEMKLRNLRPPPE

[7] = target: cAMP and cAMP-inhibited cGMP 3',5'-cyclic phosphodiesterase 10A (Homo sapiens, UniProt Q9Y233); experiment: Inhibition of recombinant GST-tagged full length PDE10A2 (unknown origin) expressed in baculovirus infected Sf9 insect cells using FAM-cAMP as substrate incubated for 1.5 hrs by IMAP-FP assay; method in brief: as §1
Chain of cAMP and cAMP-inhibited cGMP 3',5'-cyclic phosphodiesterase 10A (Q9Y233 whole entry): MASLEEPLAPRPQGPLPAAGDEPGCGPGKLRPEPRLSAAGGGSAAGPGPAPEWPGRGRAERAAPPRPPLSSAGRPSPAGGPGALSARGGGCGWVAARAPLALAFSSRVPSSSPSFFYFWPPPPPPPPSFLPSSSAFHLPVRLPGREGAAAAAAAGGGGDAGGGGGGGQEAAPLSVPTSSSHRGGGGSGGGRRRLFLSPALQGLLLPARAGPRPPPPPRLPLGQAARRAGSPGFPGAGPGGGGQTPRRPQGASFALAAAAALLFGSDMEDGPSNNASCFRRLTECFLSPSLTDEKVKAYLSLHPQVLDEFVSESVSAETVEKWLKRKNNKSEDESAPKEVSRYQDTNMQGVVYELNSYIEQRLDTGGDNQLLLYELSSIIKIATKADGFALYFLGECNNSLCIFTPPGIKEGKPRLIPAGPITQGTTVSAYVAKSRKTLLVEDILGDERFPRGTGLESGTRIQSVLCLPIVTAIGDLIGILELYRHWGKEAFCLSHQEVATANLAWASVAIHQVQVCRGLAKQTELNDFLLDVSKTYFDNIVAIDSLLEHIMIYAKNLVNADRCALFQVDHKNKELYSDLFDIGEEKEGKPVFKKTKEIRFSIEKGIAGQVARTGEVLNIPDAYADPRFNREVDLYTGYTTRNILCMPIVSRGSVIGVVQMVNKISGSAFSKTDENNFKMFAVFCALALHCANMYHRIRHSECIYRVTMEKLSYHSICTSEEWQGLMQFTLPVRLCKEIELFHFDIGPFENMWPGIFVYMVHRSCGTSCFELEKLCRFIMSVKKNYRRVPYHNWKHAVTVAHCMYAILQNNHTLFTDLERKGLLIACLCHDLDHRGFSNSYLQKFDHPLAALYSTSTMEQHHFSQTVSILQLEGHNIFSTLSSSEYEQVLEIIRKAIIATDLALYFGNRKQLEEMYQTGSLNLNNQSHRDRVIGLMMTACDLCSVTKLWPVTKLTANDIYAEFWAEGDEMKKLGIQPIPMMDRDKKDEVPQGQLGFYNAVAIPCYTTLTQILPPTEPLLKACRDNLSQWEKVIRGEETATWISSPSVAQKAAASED

[8] = target: Cone cGMP-specific 3',5'-cyclic phosphodiesterase subunit alpha' (Homo sapiens, UniProt P51160); experiment: Inhibition of recombinant full length GST-tagged PDE6C (unknown origin) expressed in baculovirus infected Sf9 insect cells using TAMRA-cGMP as substrate incubated for 1.5 hrs by IMAP-FP assay; method in brief: as §1
Chain of Cone cGMP-specific 3',5'-cyclic phosphodiesterase subunit alpha' (P51160 whole entry): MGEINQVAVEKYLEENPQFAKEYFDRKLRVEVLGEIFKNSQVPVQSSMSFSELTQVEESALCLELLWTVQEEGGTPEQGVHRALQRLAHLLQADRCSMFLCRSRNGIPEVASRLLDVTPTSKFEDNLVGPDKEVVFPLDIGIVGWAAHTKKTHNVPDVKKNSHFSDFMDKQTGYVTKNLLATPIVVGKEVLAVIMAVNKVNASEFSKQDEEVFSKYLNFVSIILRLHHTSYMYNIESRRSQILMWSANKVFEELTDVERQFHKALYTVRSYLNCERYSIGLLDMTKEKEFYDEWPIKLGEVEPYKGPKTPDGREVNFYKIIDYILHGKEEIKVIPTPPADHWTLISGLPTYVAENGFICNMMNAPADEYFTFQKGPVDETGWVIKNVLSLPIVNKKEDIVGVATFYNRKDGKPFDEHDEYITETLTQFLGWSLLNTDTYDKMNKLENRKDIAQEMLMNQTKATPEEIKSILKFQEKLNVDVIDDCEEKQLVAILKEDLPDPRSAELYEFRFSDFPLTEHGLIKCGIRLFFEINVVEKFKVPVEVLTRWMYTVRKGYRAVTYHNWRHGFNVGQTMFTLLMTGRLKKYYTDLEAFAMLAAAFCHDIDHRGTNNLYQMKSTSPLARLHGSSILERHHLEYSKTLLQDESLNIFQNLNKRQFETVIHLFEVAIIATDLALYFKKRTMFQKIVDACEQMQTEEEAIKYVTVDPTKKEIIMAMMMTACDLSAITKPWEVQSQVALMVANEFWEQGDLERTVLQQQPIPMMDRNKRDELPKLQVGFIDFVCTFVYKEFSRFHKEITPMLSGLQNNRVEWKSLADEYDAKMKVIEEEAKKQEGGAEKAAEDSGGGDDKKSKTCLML

[9] = target: Dual 3',5'-cyclic-AMP and -GMP phosphodiesterase 11A (Homo sapiens, UniProt Q9HCR9); experiment: Inhibition of recombinant GST-tagged full length PDE11A4 (unknown origin) expressed in baculovirus infected Sf9 insect cells using TAMRA-cGMP as substrate incubated for 1.5 hrs by IMAP-FP assay; method in brief: as §1
Chain of Dual 3',5'-cyclic-AMP and -GMP phosphodiesterase 11A (Q9HCR9 whole entry): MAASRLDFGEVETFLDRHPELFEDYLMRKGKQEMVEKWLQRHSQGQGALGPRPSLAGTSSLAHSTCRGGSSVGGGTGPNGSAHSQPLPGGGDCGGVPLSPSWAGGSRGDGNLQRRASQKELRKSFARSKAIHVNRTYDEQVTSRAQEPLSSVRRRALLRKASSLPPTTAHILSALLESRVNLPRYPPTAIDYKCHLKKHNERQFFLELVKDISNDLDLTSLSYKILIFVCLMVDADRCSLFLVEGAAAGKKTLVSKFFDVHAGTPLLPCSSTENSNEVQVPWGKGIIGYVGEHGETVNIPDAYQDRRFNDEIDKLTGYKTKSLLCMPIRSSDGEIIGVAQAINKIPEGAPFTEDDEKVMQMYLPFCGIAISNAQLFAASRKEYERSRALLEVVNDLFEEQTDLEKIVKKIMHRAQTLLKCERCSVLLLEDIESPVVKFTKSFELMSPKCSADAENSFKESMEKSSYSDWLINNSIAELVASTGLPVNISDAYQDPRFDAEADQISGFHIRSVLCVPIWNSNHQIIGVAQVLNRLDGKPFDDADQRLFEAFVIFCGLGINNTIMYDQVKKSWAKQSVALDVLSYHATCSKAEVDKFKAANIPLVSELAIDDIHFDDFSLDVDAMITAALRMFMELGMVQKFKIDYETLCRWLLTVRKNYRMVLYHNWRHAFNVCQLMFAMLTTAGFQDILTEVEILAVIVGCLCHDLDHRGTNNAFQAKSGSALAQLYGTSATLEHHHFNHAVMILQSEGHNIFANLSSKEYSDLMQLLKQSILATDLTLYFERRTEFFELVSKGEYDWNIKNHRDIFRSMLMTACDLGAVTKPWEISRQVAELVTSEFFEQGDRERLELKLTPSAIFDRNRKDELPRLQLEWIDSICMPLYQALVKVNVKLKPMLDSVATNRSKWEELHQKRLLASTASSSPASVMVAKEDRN

[10] = Observed volume of distribution in C57BL/6N mouse at 150 mg/kg, po administered as single dose measured up to 8 hrs by LC-MS/MS analysis; assay type: ADME, organism-based; settings: in vivo
[11] = Elimination rate constant in C57BL/6N mouse at 150 mg/kg, po administered as single dose measured up to 8 hrs by LC-MS/MS analysis; assay type: ADME, organism-based; settings: in vivo
[12] = target: T1, cGMP-specific 3',5'-cyclic phosphodiesterase; experiment: Inhibition of recombinant full length GST-tagged PDE5A1 (unknown origin) expressed in baculovirus infected Sf9 insect cells using TAMRA-cGMP as substrate incubated for 1.5 hrs by IMAP-FP assay
[13] = target: High affinity 3',5'-cyclic-AMP phosphodiesterase 7A (Homo sapiens, UniProt Q13946); experiment: Inhibition of recombinant GST-tagged PDE7A (122 to end residues) (unknown origin) expressed in baculovirus infected Sf9 insect cells using FAM-cAMP as substrate incubated for 1.5 hrs by IMAP-FP assay; method in brief: as §1

IC50 [1]: > 10 µM
inhibition [2]: Active
Tmax [3]: 2 h
IC50 [4]: > 10 µM
AUC(0-t) [5]: 14100 ng·h/mL
IC50 [6]: > 10 µM
IC50 [7]: > 10 µM
IC50 [8]: > 10 µM
IC50 [9]: > 10 µM
Vd [10]: 625 mL
k el at 8 h [11]: 8.33e-05 s⁻¹
IC50 [12]: 0.001 µM
IC50 [13]: > 10 µM
SMILES: COc1c(F)cc(C2CC(C(C)(C)C)=NN2c2ccc(C(=O)N3CCN(C)CC3)cc2)cc1F (stereo not drawn)
